Rows were chosen to be rich in hits. Some 6.8% of all compounds tested hit in one or more screens of this group.
HSF1 inh = HSF1 inhibition | NIH3T3-HGL HSE-luciferase, MG132-induced, luminescence 8 h; stronger effect = lower value | activity change, negative = inhibition, % at 7.5 µM (by protocol) | 300,000 tested, 0.77% active | AID 2098;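 active = more than half of replicate wells show activity change below -50%, luminescence cut by over half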;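 also: luciferase reports HSF-1 transcriptional activity via heat shock element; 0% = median of DMSO wells and -100% = zero luminescence signal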
HSF-1 act = increases HSF-1 driven luciferase reporter signal. NIH3T3-HGL HSF-1 luciferase reporter, MG132, 8 h; 100% = twice DMSO control signal. activation, % at 9 µM. AID 504408. 300,000 tested, 1.7% active;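 active = mean replicate activation of at least 50% with a set share of replicates each reaching 50%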;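 also: 0% = median of the neutral control wells and 100% = twice that signal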
PHOSPHO1 inh = inhibitors of human PHOSPHO1 phosphatase | AID 1565 | recombinant PHOSPHO1, absorbance phosphatase assay | 290,000 tested, 1.1% active | Q8TCT1 | inhibition, % at 13.3 µM; in the data active = inhibition above about 60%
Target sequence (Q8TCT1 whole entry, looked up): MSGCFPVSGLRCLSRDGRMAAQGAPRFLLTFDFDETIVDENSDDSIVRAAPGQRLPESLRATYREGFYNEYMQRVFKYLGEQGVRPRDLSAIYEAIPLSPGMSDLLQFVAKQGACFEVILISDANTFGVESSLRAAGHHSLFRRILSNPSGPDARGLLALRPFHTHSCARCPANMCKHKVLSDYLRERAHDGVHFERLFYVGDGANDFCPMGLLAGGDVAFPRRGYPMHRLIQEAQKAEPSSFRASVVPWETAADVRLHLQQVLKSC
HCV core dimer = HCV core protein dimerization inhibition | TR-FRET GST/Flag-core106 dimerization, 1536-well | inhibition, % at 5 µM | 300,000 tested, 0.33% active;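 active = inhibition above the mean of all tested compounds plus 3 SD, set per screening campaign, cut at about 45% in these data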
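Assay system: Tagged HCV core106 pair (GST and Flag) | Buffer or medium: KF-containing HEPES buffer, pH 7.45, DTT, CHAPS, BSA | Also added: Eu donor and XL665 acceptor anti-tag antibodies | Dosing: One concentration, 5 µM, in 0.5% DMSO | Timing: 4 h at 22.5 °C | Technique: TR-FRET 671 and 617 nm emission | Repeats: Singlicate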
ALR H2O2 inh = human ALR oxidase inhibition via reduced H2O2; inhibition, % (concentration not given with the values); purified ALR, DTT oxidation, H2O2 HRP-luminol luminescence; 290,000 tested, 3.8% active; P55789;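 active = mean replicate inhibition above about 79%, with every replicate also reaching it, limit read from the data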
Target sequence (P55789 whole entry, looked up): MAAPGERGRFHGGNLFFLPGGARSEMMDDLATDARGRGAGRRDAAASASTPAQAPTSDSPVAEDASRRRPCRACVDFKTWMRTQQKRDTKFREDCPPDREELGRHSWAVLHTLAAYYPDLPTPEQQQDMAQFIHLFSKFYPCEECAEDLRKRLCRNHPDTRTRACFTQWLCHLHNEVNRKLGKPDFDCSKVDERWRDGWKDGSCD
AI-2 QS mod = modulators of Vibrio harveyi AI-2 quorum sensing system; 300,000 tested, 0.4% active; activity change, % at 7.5 µM; AID 2094; Vibrio harveyi JMH597 AI-2 luminescence/OD600 ratio, 9 h; stronger effect = lower value; strain lacks LuxN and CqsS sensors; 0 = neutral-control median; in the data active = activity change below about -75%, passing the limit was not always enough;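 also: luminescence divided by OD600 gain over 9 h not by final OD600 alone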
An asterisk follows results filed as active; nt = not tested or not shown.

SMILES	HSF1 inh	HSF-1 act	PHOSPHO1 inh	HCV core dimer	ALR H2O2 inh	AI-2 QS mod
COC(=O)c1ccc(NC(=O)Nc2ccccc2F)cc1	35.1	70.2*	57.3	-10.0	-19.2	25.3
O=S(=O)(NCC(c1cccnc1)N1CCN(Cc2ccccc2)CC1)c1ccc(F)cc1 (configuration not stated)	0.4	0.0	41.8	-3.2	-5.9	1.0
Cc1cnc(=O)[nH]c1SCc1ccc(C(F)(F)F)cc1	4.2	13.3	24.0	-0.6	nt	23.2
COc1ccc(NC(=O)Nc2ccc(N(C)C)cc2)cc1	8.6	19.6	-29.1	-22.5	22.8	1.4
O=C(CCC(=O)NC1CCCCC1)Nc1cccnc1	-4.0	-13.5	25.3	-11.3	4.8	9.2
O=S(=O)(Nc1ccc2c(c1)OCO2)c1cccs1	-0.1	-3.2	-2.9	1.0	40.5	13.4
c1csc(COc2ccccc2CNC2CCCCC2)c1	-0.5	12.9	-1.8	-7.0	-5.9	21.5
CCOC(=O)/C(C#N)=C\c1cn(C)c2ccccc12	0.4	10.8	3.4	2.1	3.4	12.7
CCN(CC)c1ccc(C(=O)NNC(=O)CCNC(=O)c2ccccc2)cc1	nt	nt	nt	nt	15.0	nt
NC(=O)c1c(NC(=O)c2ccncc2)sc2c1CCCCCC2	-9.7	-8.9	29.0	-1.4	5.7	-4.9
COc1cc(/C=C/CN2CCN(Cc3ccc(C)o3)C(CCO)C2)ccc1O (configuration not stated)	0.2	-2.6	26.2	-2.7	97.6*	24.3
O=C(NCCc1ccccc1)c1cccc(Br)c1	37.3	64.8*	nt	-4.5	-1.9	-11.2
COC(=O)c1ccc(COc2ccc(C=O)cc2OC)o1	-6.4	-8.8	13.7	-0.4	1.1	22.5
O=C(O)c1ccc(-c2nc(-c3ccccc3)c(-c3cccs3)[nH]2)cc1	11.9	22.5	23.6	13.8	0.4	30.5
COc1ccc(N2CCN(c3ncnc4c3cnn4-c3ccc(C)cc3C)CC2)cc1	47.4	76.6*	-17.0	-2.4	1.0	7.8
CC(C)Cc1ccc(S(=O)(=O)N2CCN(c3ccccn3)CC2)cc1	3.1	-9.8	28.0	7.4	-7.0	1.6
Cc1[nH]n(-c2ccccc2)c(=O)c1C(c1cccc([N+](=O)[O-])c1)c1c(C)[nH]n(-c2ccccc2)c1=O	22.1	17.1	-25.9	3.9	-0.9	12.4
CN(C(=O)c1ccco1)c1nc(-c2ccccc2)cs1	32.4	75.9*	34.3	-14.6	-2.0	nt
CSc1c[n+]2c(n1C)CCC2	-0.3	-1.9	81.5*	-0.7	-2.4	6.0
O=c1[nH]c(CSc2nnnn2-c2ccc(Cl)cc2)nc2ccccc12	13.8	24.4	19.9	5.5	-9.6	28.0
CN1CCCC(n2nc(Cc3ccc(Cl)cc3)c3ccccc3c2=O)CC1 (configuration not stated)	2.6	16.1	nt	-15.7	-2.4	8.2
CN(CC(=O)Nc1ccccc1N1CCCC1)S(=O)(=O)c1ccc(F)cc1	3.5	-14.0	nt	-0.8	45.1	31.2
CCc1sc(NC(C)=O)nc1-c1ccccc1	-4.3	2.6	26.0	8.7	-15.0	8.5
CC(C)(C)c1ccc(S(=O)(=O)N2CCN(c3ncccn3)CC2)cc1	2.9	-9.7	37.8	-0.4	-3.4	16.0
CSCc1ccc(C(=O)N2CCCC(Nc3ccc(F)cc3)C2)o1 (configuration not stated)	-3.0	-4.5	32.6	-2.4	98.2*	3.7
SMILES	HSF1 inh	HSF-1 act	PHOSPHO1 inh	HCV core dimer	ALR H2O2 inh	AI-2 QS mod
CCOC(=O)/C(=C\c1cn(C)c2ccccc12)[N+](=O)[O-]	-1.9	4.0	-8.5	2.0	95.5*	0.8
O=C(Cc1c(F)cccc1Cl)Nc1ccc(S(=O)(=O)Nc2nccs2)cc1	-6.2	-11.4	-8.7	2.7	-2.0	20.3
CCN1CCN(Cc2ccc3c(c2)Cc2ccccc2-3)CC1	nt	nt	4.6	nt	nt	nt
Cc1ccc(CSc2nc3ncccc3[nH]2)cc1	46.0	76.9*	40.7	-7.4	-2.7	-6.2
COc1ccc(C2N(C(=O)C(F)(F)F)C(C)CN2S(=O)(=O)c2ccc(C)cc2)cc1 (configuration not stated)	11.3	22.4	32.5	-13.4	1.0	6.4
COc1cc(C)c(-c2cc(C(=O)O)c(C)o2)cc1C(C)C	4.1	4.1	0.2	9.7	97.3*	9.7
C=CCn1c(O)c(N=NC(=O)CNC(=O)/C=C/c2ccco2)c2ccccc21	3.1	-13.8	1.2	49.0*	4.4	24.5
CN(C)c1ccc(/C=N/NC(=O)Cn2nnc3ccccc32)cc1	3.8	-12.6	-2.7	-5.8	98.5*	5.9
CCOc1ccc(S(=O)(=O)NCCC(=O)N2CC=C(c3ccccc3)CC2)cc1	nt	nt	nt	nt	-22.0	nt
CCOC(=O)c1ccc(NC(=O)CSC(=S)N2CCOCC2)cc1	-1.4	-5.2	37.3	1.3	99.5*	30.1
Nc1cc(C(F)(F)F)ccc1C(=O)O	-4.8	5.0	-4.7	-5.0	96.8*	8.3
Cc1csc(=O)n1CC(=O)Nc1nc2ccccc2s1	nt	nt	nt	nt	12.6	nt
CCC(C)C(NS(=O)(=O)c1ccc(C)cc1)C(=O)O (configuration not stated)	3.5	0.5	-20.5	-6.4	-4.5	26.9
COc1ccc2c(c1)c(/C=N/Nc1nc3ccccc3[nH]1)c(C)n2C	212.7	206.2*	20.3	-26.5	7.4	12.0
CCOc1ccc(C(=O)NNC2CC(=O)N(Cc3ccc(Cl)cc3)C2=O)cc1OC (configuration not stated)	-11.6	-4.1	6.2	6.5	97.3*	24.7
Cc1ccc(O)c(NC(=O)c2noc(C(C)C)c2[N+](=O)[O-])c1	55.2	73.2*	-4.6	-3.3	nt	55.4
COc1ccc(C(=O)C2CCCN(S(=O)(=O)C(C)C)C2)c(C)c1 (configuration not stated)	15.1	62.2*	39.5	2.2	0.0	26.6
COc1ccc(C(=O)NNS(=O)(=O)c2ccc(OC)cc2)cc1	-2.1	-0.9	22.9	-18.9	87.2*	-3.7
COc1cc(/C=C(\C#N)c2nnc(N3CCOCC3)n2-c2ccccc2)ccc1O	-0.8	-20.5	0.8	-3.9	98.9*	16.0
COc1ccc(OC)c(C2=C/C(=C/c3ccccn3)C(=O)O2)c1	-16.3	-21.8	2.0	4.3	-28.2	8.4
Oc1ccc(Br)cc1-c1n[nH]c(=S)n1Cc1ccccc1	4.5	1.0	-29.2	9.3	nt	5.2
CCCCCCNC(=O)c1cc(-c2ccco2)nc2ccccc12	13.7	30.8	2.5	64.2*	nt	26.3
Cc1ccnc(NC(=O)CSc2cc(=O)n(C)c3ccccc23)c1	-1.8	9.5	63.2*	-2.4	-1.7	-5.2

Assay outcomes: PubChem BioAssay, several laboratories
